This note sets out measurements from ChEMBL document CHEMBL4396917, “Synthesis and biological evaluation of novel benzylidene-succinimide derivatives as noncytotoxic antiangiogenic inhibitors with anticolorectal cancer activity in vivo” (Eur J Med Chem, 2019).

The test system of data set [1] is HT-29. The experiment in a line: Induction of apoptosis in human HT-29 cells assessed as late apoptotic cells at 5 uM after 72 hrs by Annexin V-FITC/propidium iodide staining based flow cytometric analysis (reference value: 12.3%). As to conditions: ht-29, 72 h. Type of data set: cell-based.
Data set [2] concerns HUVEC. Kind of data set: Induction of apoptosis in VEGF-stimulated HUVEC assessed as early apoptotic cells at 20 uM after 24 hrs by Annexin V-FITC/propidium iodide staining based flow cytometric analysis (reference value: 7%). As to conditions: human. Type of data set: cell-based. The procedure, abridged: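 HUVECs plated at 5×10^5 per well and treated 24 h with 1, 5, 10 or 20 μM. Detached and adherent cells were pooled, washed in ice-cold PBS and resuspended in fresh medium. 1×10^5 cells were stained with annexin-V-FITC in annexin-V buffer for 20 min in the dark, then PI (50 μg/mL) was added. Read-out by flow cytometry.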

Data set [3] relates to HT-29. Kind of data set: Downregulation of VEGF expression in human HT-29 cells after 24 hrs by immunoblot analysis. Type of data set: functional, cell-based.
Data set [4] has as its system HUVEC. Kind of data set: Inhibition of Akt/mTOR signalling in VEGF-induced HUVEC assessed as reduction in AKT phosphorylation at Ser473 residue at 1 to 20 uM pre-incubated for 1.5 hrs followed by VEGF stimulation and measured after 30 mins by Western blot analysis. Type of data set: cell-based. As to conditions: Homo sapiens. The procedure, abridged:
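HUVECs were starved overnight, pretreated 1.5 h with 1, 5, 10 or 20 μM, then stimulated with VEGF (50 ng/mL) for 30 min. Lysates were equalized by Bradford assay, about 20 μg protein was resolved on gradient SDS-PAGE and immunoblotted with phospho-specific antibodies. Detection by HRP secondary antibodies and ECL.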

In a further data set the test system is HCT-116. Kind of data set: Cytotoxicity against human HCT116 cells assessed as reduction in cell growth after 72 hrs by MTT assay. It counts as cell-based. As to conditions: HCT-116, 72 h.
The subject of data set [5] is HUVEC. The experiment in a line: Antiinvasive activity in HUVEC assessed as inhibition of VEGF-induced cell invasion at 1 uM after 6 hrs by crystal violet staining based transwell assay relative to control. As to conditions: Homo sapiens. Type of data set: functional. The procedure, abridged: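 Transwell: 1×10⁴ HUVECs in serum-free M200 in top chamber with vehicle or compound; bottom chamber M200 with 10% FBS; 6 h at 37°C; cells on membrane underside fixed in 4% paraformaldehyde, stained 0.1% crystal violet, imaged and counted.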

Data set [6] relates to HT-29. Kind of data set: Antitumor activity against human HT-29 cells xenografted in mouse assessed as increase in apoptosis in tumor at 20 to 60 mg/kg, po administered every ither day for 3 weeks and measured at 20 days post treatment by TUNEL assay. It counts as functional, organism-based.
Data set [7] can be described thus: Induction of apoptosis in human HT-29 cells assessed as viable cells at 5 uM after 24 hrs by Annexin V-FITC/propidium iodide staining based flow cytometric analysis (reference value: 80.8 to 81.1%). Type of data set: cell-based. As to conditions: read-out: Activity.
In data set [8] the test system is HT-29. The experiment in a line: Downregulation of HIF1-alpha mRNA expression in human HT-29 cells after 24 hrs by RT-qPCR assay. Type of data set: functional, cell-based. The procedure, abridged:
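HT29 cells treated with 1, 5, 10 or 20 μM for 24 h; total RNA extracted with TRIzol; SYBR Green qPCR, 40 cycles of 5 s at 95°C and 60 s at 60°C in 20-μL reactions.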

The subject of data set [9] is HUVEC. The experiment in a line: Antimigratory activity in HUVEC assessed as reduction in VEGF-induced cell migration at 2.5 uM measured after 24 hrs by wound healing assay relative to control. Type of data set: functional. As to conditions: Homo sapiens. The procedure, abridged: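 Confluent HUVECs starved 12 h in M200 with 2% FBS, scratched with pipette tip; fresh M200 with 25 ng/mL VEGF plus vehicle, 2.5 μM sunitinib or compound (1, 2.5 μM); wound imaged at 0, 6, 12 and 24 h by inverted microscopy.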

Data set [10] relates to HT-29. The experiment in a line: Induction of apoptosis in human HT-29 cells assessed as late apoptotic cells at 5 uM after 48 hrs by Annexin V-FITC/propidium iodide staining based flow cytometric analysis (reference value: 12.3%). It counts as cell-based. As to conditions: ht-29, 48 h.
Data set [11] relates to HT-29. The experiment in a line: Cytotoxicity against human HT-29 cells assessed as reduction in cell growth after 72 hrs by MTT assay. Type of data set: cell-based. As to conditions: HT-29, 72 h.
Data set [12] has as its system HUVEC. Kind of data set: Antiangiogenic activity in HUVEC assessed as inhibition of VEGF-induced capillary like tube formation at 5 uM preincubated with VEGF for 20 mins followed by compound addition measured after 6 hrs by matrigel based tube formation assay relative to control. It counts as functional. As to conditions: Homo sapiens. The method, boiled down:
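Matrigel (100 μL) set 1 h at 37°C; 2×10⁴ HUVECs in M200 with 10% FBS added per well plus 10 ng/mL VEGF; compound added after 20 min; incubated 6 h at 37°C, then capillary-like structures photographed.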

A further data set relates to PC-3. Kind of data set: Cytotoxicity against human PC3 cells assessed as reduction in cell growth after 72 hrs by MTT assay. It counts as cell-based. As to conditions: PC-3, 72 h.
Data set [13] has as its system HT-29. Kind of data set: Antitumor activity against human HT-29 cells xenografted in mouse assessed as reduction in mTOR phosphorylation in tumor at 20 to 60 mg/kg, po administered every other day for 3 weeks and measured at 20 days post treatment by immunohistochemical staining. It counts as functional, organism-based.
Data set [14] has as its system HUVEC. The experiment in a line: Effect on total STAT3 expression in VEGF-induced HUVEC at 1 to 20 uM pre-incubated for 2 hrs followed by VEGF stimulation and measured after 15 mins by Western blot analysis. As to conditions: human, 0.25 h. It counts as ADME, cell-based. The method, boiled down: (§1)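 HUVECs serum-starved overnight, pretreated with compound (methods: 1, 2.5, 5, 10 μM for 2 h; legend: 1, 5, 10, 20 μM for 1.5 h), then VEGF 50 ng/mL (methods: VEGF165, 15 min; legend: 30 min); lysates equalized by Bradford, ~20 μg protein resolved on gradient SDS-PAGE, immunoblotted, ECL detection.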

Data set [15] has as its system HUVEC. The experiment in a line: Effect on total Src expression in VEGF-induced HUVEC at 1 to 20 uM pre-incubated for 2 hrs followed by VEGF stimulation and measured after 15 mins by Western blot analysis. It counts as ADME, cell-based. As to conditions: human, 0.25 h. The method, boiled down: as §1
The target in data set [16] is Serine/threonine-protein kinase mTOR (Homo sapiens) (UniProt P42345). Kind of data set: Inhibition of mTOR (unknown origin) at 10 uM using myelin basic protein as substrate in presence of [gamma-33P]-ATP by scintillation counting analysis relative to control. The procedure, abridged: (§2)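 Radiometric kinase panel run by a contract lab. Kinase (5–10 mU) in 25 mM Tris pH 7.5, 0.02 mM EGTA, 0.66 mg/mL myelin basic protein, magnesium acetate and [γ-33P]-ATP (about 500 cpm/pmol). Started with Mg-ATP mix, 40 min at room temperature, stopped with 3% phosphoric acid. Spotted on P30 filters, washed in 75 mM phosphoric acid and methanol, scintillation counted. Mean ± SD of three independent experiments.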

Data set [17] concerns HT-29. Kind of data set: Induction of apoptosis in human HT-29 cells assessed as necrotic cells at 5 uM after 72 hrs by Annexin V-FITC/propidium iodide staining based flow cytometric analysis (reference value: 1.3%). Type of data set: cell-based. As to conditions: ht-29, 72 h.
Data set [18] deals with Vascular endothelial growth factor receptor 2 (Homo sapiens) (UniProt P35968). The experiment in a line: Inhibition of VEGFR2 (unknown origin) at 10 uM using myelin basic protein as substrate in presence of [gamma-33P]-ATP by scintillation counting analysis relative to control. The procedure, abridged: as §2
Sequence of Vascular endothelial growth factor receptor 2 (Homo sapiens) (P35968 whole entry): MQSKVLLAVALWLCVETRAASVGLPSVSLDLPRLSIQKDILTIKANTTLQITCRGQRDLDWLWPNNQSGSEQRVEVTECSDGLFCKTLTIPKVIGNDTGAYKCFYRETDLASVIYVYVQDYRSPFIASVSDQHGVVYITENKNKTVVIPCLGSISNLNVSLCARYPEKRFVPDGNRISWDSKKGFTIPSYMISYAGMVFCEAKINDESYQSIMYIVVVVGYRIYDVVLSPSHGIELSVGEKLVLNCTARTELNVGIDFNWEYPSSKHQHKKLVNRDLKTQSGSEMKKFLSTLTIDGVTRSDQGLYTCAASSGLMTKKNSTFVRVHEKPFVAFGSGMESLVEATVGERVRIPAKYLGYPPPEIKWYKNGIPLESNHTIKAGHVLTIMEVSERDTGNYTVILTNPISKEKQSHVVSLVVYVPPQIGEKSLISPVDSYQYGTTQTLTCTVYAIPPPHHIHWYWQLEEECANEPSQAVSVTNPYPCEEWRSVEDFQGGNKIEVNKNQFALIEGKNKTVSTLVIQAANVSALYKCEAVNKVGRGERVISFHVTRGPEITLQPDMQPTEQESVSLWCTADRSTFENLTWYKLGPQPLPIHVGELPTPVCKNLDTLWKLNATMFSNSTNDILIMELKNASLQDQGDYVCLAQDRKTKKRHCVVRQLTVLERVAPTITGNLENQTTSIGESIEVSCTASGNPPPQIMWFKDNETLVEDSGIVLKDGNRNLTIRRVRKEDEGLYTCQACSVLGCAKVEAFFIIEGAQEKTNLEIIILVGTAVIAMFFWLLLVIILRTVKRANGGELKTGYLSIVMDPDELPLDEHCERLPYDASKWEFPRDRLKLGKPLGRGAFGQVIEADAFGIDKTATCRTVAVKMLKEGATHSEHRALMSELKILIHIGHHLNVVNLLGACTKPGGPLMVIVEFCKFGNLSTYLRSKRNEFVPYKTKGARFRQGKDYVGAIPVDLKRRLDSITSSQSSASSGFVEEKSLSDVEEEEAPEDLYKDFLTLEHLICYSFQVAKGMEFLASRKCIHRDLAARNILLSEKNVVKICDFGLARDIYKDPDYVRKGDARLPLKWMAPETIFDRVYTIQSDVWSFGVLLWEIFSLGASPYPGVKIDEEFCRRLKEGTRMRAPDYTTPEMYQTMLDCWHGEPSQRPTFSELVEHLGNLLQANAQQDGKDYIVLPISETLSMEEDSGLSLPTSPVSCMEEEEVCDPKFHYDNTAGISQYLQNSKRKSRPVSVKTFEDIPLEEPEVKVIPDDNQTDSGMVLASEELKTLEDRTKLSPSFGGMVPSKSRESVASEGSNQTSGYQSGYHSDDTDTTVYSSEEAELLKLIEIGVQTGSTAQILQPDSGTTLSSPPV
Data set [19] relates to HT-29. Kind of data set: Downregulation of MMP2 expression in human HT-29 cells after 24 hrs by immunoblot analysis. It counts as functional, cell-based.
Data set [20] can be described thus: Induction of apoptosis in human HT-29 cells assessed as viable cells at 20 uM after 24 hrs by Annexin V-FITC/propidium iodide staining based flow cytometric analysis (reference value: 80.8%). As to conditions: read-out: Activity. Type of data set: cell-based.

The source made the active and inactive calls. No cut-off for these calls is given here. Some results are limits rather than exact numbers.

In the case of `COc1ccc(NC(=O)c2cccc(/C=C3\CC(=O)N(c4ccc(C)cc4)C3=O)c2)cc1`, the Activity in the data set with HT-29 [1] is 12.5%; in the data set on HUVEC [2] it was 9.8%; in the data set on HT-29 [10], 13.1%; in the data set on HUVEC [14] it was “Not Active”; in the data set on HUVEC [15], “Not Active”; in the data set on HT-29 [17], 0.8%. In addition, the inhibition result with HT-29 [3] was “Dose-dependent effect”; with HT-29 [8], “Dose-dependent effect”; in data set [16], 93.8%; in data set [18], 95.4%; in the data set on HT-29 [19] it was “Dose-dependent effect”. Also, the inhibition result with HUVEC [4] and with HT-29 [13] was “Active” each time. Also, the IC50 in the data set on HCT-116, in the data set on HT-29 [11] and with PC-3 was more than 100 µM in each case. The inhibition at 1 µM in the data set on HUVEC [5] was 20%. In the data set with HT-29 [6], the result was Active. Further, the viability at 24 h, 5 µM in data set [7] lay within 75.8 to 77.9%. In addition, the inhibition at 2.5 µM with HUVEC [9] was found to be 60%. In addition, in the data set on HUVEC [12], the inhibition at 5 µM was found to be 80%. Moreover, the viability at 24 h, 20 µM in [20] stood at 78.9%.
